# Measles CPE: protection of cells from measles virus | Measles virus-infected cells, CPE protection, absorbance | protection (pct of control), % at 4 µM | 140,000 tested, 1.5% active; in the data active means protection mostly above about 24%, no sharp cut-off; inactive means mostly below about 26%
# NPY-Y1 antag: antagonists of human neuropeptide Y receptor Y1 | 200,000 tested, 1% active | P25929 | HEK293-CNG Y1 cells, membrane potential fluorescence; NPY at EC95, then isoproterenol | AID 1040 | inhibition, % at 3.6 µM;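 active means inhibition above the campaign mean inhibition of all tested compounds plus 3 SD, cut at about 20% in these data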;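 further: 0% = DMSO wells given NPY plus isoproterenol and 100% = isoproterenol alone without NPY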
#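 Material: Y1- and CNG-channel-expressing HEK293 cells / Probe or stimulus: NPY 25 nM then isoproterenol 1 µM plus Ro 20-1724 25 µM / Doses: 3.6 µM single dose, DMSO 0.4% / Schedule: compound incubation 1 h at room temperature, readout 45 min post-stimulation / Signal: membrane potential fluorescence / Benchmarks: isoproterenol-only wells as full block versus NPY-plus-isoproterenol wells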
# NPY Y2 blocker: antagonists of human neuropeptide Y receptor Y2; NPY-Y2 expressing cells, antagonist mode; inhibition, % at 2.7 µM; 140,000 tested, 0.99% active; in the data active means inhibition above about 17%;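 further: 0% = vehicle with agonist challenge and 100% = reference antagonist with challenge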
# Mdm2 ligase inh: blocks human Mdm2 ubiquitin ligase activity; Q00987; 210,000 tested, 0.11% active; signal enhancement, % at 5 µM; cell-based MDM2 ubiquitination luciferase reporter, 2 h; 0 = plate control, 100 = twice control, blank-subtracted; AID 1230;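 active means signal enhancement of 30% or more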;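 further: luminescence tracks abundance of the self-degrading MDM2-luciferase fusion protein; higher signal means inhibition of MDM2 E3 ligase activity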
# Target sequence (Q00987 whole entry, looked up, the tested form may be a part): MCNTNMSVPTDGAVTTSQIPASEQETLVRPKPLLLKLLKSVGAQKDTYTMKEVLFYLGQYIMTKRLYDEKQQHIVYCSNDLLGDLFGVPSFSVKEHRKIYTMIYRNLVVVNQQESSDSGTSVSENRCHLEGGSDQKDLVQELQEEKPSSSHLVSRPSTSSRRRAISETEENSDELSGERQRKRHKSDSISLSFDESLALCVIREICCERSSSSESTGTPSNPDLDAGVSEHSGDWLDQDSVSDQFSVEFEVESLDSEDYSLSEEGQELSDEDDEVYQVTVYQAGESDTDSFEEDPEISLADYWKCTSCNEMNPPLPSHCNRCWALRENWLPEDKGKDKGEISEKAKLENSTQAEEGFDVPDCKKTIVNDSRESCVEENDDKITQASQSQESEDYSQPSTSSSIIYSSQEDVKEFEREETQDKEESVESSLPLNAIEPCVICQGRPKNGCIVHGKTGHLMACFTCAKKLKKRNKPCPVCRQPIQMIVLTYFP
#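 Timing – 2 h compound exposure at 37 °C · Assay system – mammalian cells stably expressing self-ubiquitinating, self-degrading MDM2 E3–luciferase fusion · Amount – 2000 cells seeded into each well · Measure – % luminescence enhancement versus blank-corrected plate control mean · Measured by – SteadyLite luminescence, 15 min reagent step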
# NPY-Y2 PAM-ag: human NPY-Y2 potentiation or agonism, primary screen. 220,000 tested, 0.45% active. P49146. cells expressing NPY-Y2, potentiator/agonist read-out. activation, % at 3.6 µM; in the data active means activation above about 27%;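 further: cells stimulated with NPY near EC25 plus isoproterenol at EC100; 0% = vehicle plus submaximal agonist and 100% = vehicle plus saturating agonist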
# NPY-Y1 PAM-ag: human NPY-Y1 potentiation or agonism, primary screen. NPY-Y1 expressing cells, potentiator/agonist activation. 220,000 tested, 0.37% active. activation, % at 3.6 µM. P25929; in the data active means activation above about 33%, passing the limit was not always enough;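 further: cells stimulated with NPY at EC10 then isoproterenol at EC100; 0% = low agonist plus stimulus and 100% = saturating agonist plus stimulus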
# Active calls of the source: *; · = no result given. This is a sample that favours compounds with a hit; in the whole collection about 2.8% have one here.
SMILES,Measles CPE,NPY-Y1 antag,NPY Y2 blocker,Mdm2 ligase inh,NPY-Y2 PAM-ag,NPY-Y1 PAM-ag
CC1=C/C(=N\OS(=O)(=O)c2ccccc2)C(C(C)C)=CC1=O,5.1,-6.0,7.2,-1.7,31.0*,30.3
Cc1cccc(NC(=O)C2C3C=CC(C4CC34)C2C(=O)O)c1 (stereo unspecified),48.5*,-4.0,0.0,0.3,-13.8,-18.9
COc1ccc(C(=O)NC2CCCCCC2)cc1S(=O)(=O)N1CCCc2ccccc21,3.4,-0.1,-0.6,-9.0,-45.0,-29.8
CCN(CC)CCn1c(NCc2nc3ccccc3n2Cc2ccccc2)nc2ccccc21,7.3,21.8*,18.5*,-11.3,-1.5,-45.5
CCC(C)n1c(SCC(=O)NCc2ccco2)nnc1-c1cccc(S(=O)(=O)N2CCOCC2)c1 (stereo unspecified),4.0,4.7,-0.6,-9.6,-10.3,6.2
CCOc1cc(C(=O)NCC(C)CN(C)C)cc(OCC)c1OCC (stereo unspecified),13.2,-0.1,2.9,-10.2,-3.4,6.7
Cc1cc(C)nc(NC(=O)CSc2nc3ccccc3s2)n1,18.3,1.7,2.2,-34.4,-1.5,-22.9
CCn1ncc(Br)c1C(=O)Nc1ccc(F)cc1F,2.0,1.9,1.7,-15.6,3.7,2.3
C=CCSc1nc2ccccc2n1C(=O)/C=C/c1cc(OC)c(OC)c(OC)c1,12.5,7.3,-0.3,53.6*,-7.1,-8.7
COC(=O)C(C)Sc1nc2c(cnn2-c2ccc(C)cc2)c(=O)[nH]1 (stereo unspecified),58.6*,10.4,2.3,12.8,8.2,-5.8
O=c1[nH]c2cc3c(cc2cc1CN(Cc1nnnn1CC1CCCO1)C1CCCC1)OCO3 (stereo unspecified),5.4,1.4,2.9,30.2*,0.5,-7.1
Nc1c(-c2n[nH]c(=S)n2-c2ccc(Cl)cc2Cl)cnn1-c1ccccc1,·,·,·,-3.5,-4.7,-35.8
O=C(NCCc1c[nH]c2ccccc12)C(F)(F)F,45.4*,2.2,-1.6,-11.3,-5.3,-5.5
COc1cc(NC(=O)Cc2ccccc2)cc(OC)c1,58.5*,-0.9,-3.0,-15.2,4.9,0.3
O=C(CSc1nnc(-c2cccnc2)o1)Oc1ccccc1,43.9*,-3.5,2.1,-6.0,5.2,-11.4
Cn1cc([N+](=O)[O-])c(C(=O)N/N=C\c2c[nH]c3ccccc23)n1,·,0.6,·,-18.8,12.5,4.5
COc1ccccc1N1CCN(Cc2cccs2)CC1,95.9*,0.1,3.0,-12.7,-6.3,-11.3
O=[N+]([O-])c1ccc(N/N=C/c2c[nH]c3ccccc23)cc1,4.9,-20.2,-8.3,-11.3,48.4*,54.6*
CCCn1c(SCC(=O)O)nc2ccccc21,16.1,8.4,3.0,-3.2,-12.8,-28.4
CCOc1ccc(/C(O)=C2/C(=O)C(=O)N(CC3CCCO3)C2c2ccc(C)o2)cc1 (stereo unspecified),46.1*,-2.7,3.6,-3.9,2.7,8.0
O=C(O)/C=C/C(=O)N1CCN(c2cccc(Cl)c2)CC1,·,4.3,·,-6.6,-3.9,18.0
COc1ccc(CCNS(=O)(=O)c2ccc3c(c2)CCN3C(=O)C2CC2)cc1OC,21.5,3.2,0.8,-3.2,-27.3,-5.1
CCOC1=NN(c2ncc(C(F)(F)F)cc2Cl)C(=O)/C1=C/N(C)C,·,0.5,·,-54.7,4.8,15.0
C=CCNC(=S)N1CCN(c2ncc(C(F)(F)F)cc2Cl)CC1,·,·,·,-5.7,-14.3,-3.6
CC(=O)N1CN(C2CCCC2)Cc2c1sc1c2CCCC1,6.7,23.5*,17.9*,-10.9,-4.2,-18.3
SMILES,Measles CPE,NPY-Y1 antag,NPY Y2 blocker,Mdm2 ligase inh,NPY-Y2 PAM-ag,NPY-Y1 PAM-ag
C=CCOc1cccc(CNc2cccc(C(=O)O)c2)c1,·,·,·,-18.0,-30.2,-31.1
Cc1ccc2cc(CN(Cc3cccs3)Cc3nnnn3CC3CCCO3)c(=O)[nH]c2c1 (stereo unspecified),30.6*,2.1,3.9,2.5,-7.8,-5.0
CCN=c1scc(-c2ccccc2)n1/N=C/c1ccccn1,61.9*,-1.8,3.7,-41.3,-1.1,23.3
COc1ccc(CNC(=O)C2CC(c3ccccc3[N+](=O)[O-])=NO2)cc1 (stereo unspecified),35.8*,3.4,2.5,-5.0,-17.5,18.9
COc1cccc(/C=N/NC(=O)c2ccccc2N(Cc2ccccc2)S(=O)(=O)c2ccccc2)c1OC,35.6,3.2,6.9,-12.7,-11.6,-4.3
COc1cc(C2c3c(oc4ccccc4c3=O)C(=O)N2c2nccs2)ccc1O (stereo unspecified),·,·,·,-7.9,-16.3,0.4
COc1ccc(-n2ncc3c(Nc4cccc(C)c4)ncnc32)cc1,38.3*,2.8,5.9,-9.0,7.0,6.7
COc1ccc(C2C(C(=O)N3CCN(C)CC3)c3cc(OC)c(OC)cc3C(=O)N2C)cc1 (stereo unspecified),·,-1.4,·,30.6*,-6.7,-14.0
O=C1CC(N2CCN(c3ccccc3)CC2)C(=O)N1CCc1ccccc1 (stereo unspecified),39.6*,-4.0,3.1,-25.6,2.4,-6.3
CCn1ncc(Br)c1C(=O)Nc1ccn(C23CC4CC(CC(C4)C2)C3)n1,40.7*,6.5,4.1,10.2,0.7,1.1
COc1cccc(CN2CCN(CCc3ccccc3)C(CCO)C2)c1OC (stereo unspecified),·,2.5,·,-2.7,0.7,-6.7
COc1ccc(C)cc1NC(=O)COC(=O)c1ccc([N+](=O)[O-])o1,·,-2.6,·,-5.5,-19.3,-7.4
CSc1nnc(-c2ccc(Cl)cc2Cl)o1,89.3*,3.1,3.4,10.2,9.3,41.1
O=c1cc(-c2ccc(Cl)cc2)[nH][nH]1,40.5*,1.7,1.1,-12.8,-6.7,-18.6
CCOc1nc(C#N)nc(N2CCCCC2)n1,36.4*,-8.1,5.6,-20.1,-0.9,0.5
O=[N+]([O-])c1ccc(N2CCN(c3ccc(Cl)nn3)CC2)cc1NC1CC1,·,3.5,4.8,·,-13.4,-25.0
C=CCc1c(OC)ccc2ccc(=O)oc12,35.9*,11.7,5.5,-8.5,-0.6,-14.5
COc1ccc(CNC(NC(=O)c2ccccc2)(C(F)(F)F)C(F)(F)F)cc1,22.1,4.4,3.0,-3.3,-13.8,-1.4
CC(C)CNC(=O)C(=O)NNC(=O)c1ccco1,·,2.7,·,9.9,-8.3,15.3
Cc1ccc(C2=C(c3ccc([N+](=O)[O-])cc3)C(=O)OC2)cc1C,·,-1.3,·,1.4,6.5,-16.1
COc1ccc(CCNCC(=O)Nc2ccccc2C(F)(F)F)cc1,·,8.5,·,10.3,-10.4,-0.9
C/C(=N\N=C(/N)SC1CC(=O)N(c2ccc(Br)cc2)C1=O)c1cccs1 (stereo unspecified),16.8,-7.6,-4.4,0.3,43.9*,44.8*
CNC(=S)c1cc(C(C)(C)C)c(O)c(C(C)(C)C)c1,·,·,·,-13.2,5.9,1.9
COC(=O)c1ccc(CSc2nc3ccc(S(=O)(=O)N4CCOCC4)cc3[nH]2)cc1,6.8,2.9,-0.2,-9.3,2.2,-10.1

# From PubChem
